High-throughput results as filed in PubChem.
XiGFP reactiv: activators of inactive X chromosome reactivation, primary screen, imaging, XiGFP fibroblasts, GFP high-content imaging, set 2; XiGFP mouse fibroblasts, % GFP-positive cells imaging, 3 d; cells co-treated with 5-aza-dC sensitizer; scaled so ellipticine positive control = 100%; activation, % at 7.58 µM; 0.055% of 360,000 active;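 active means mean normalized replicate activation at least 10% and every replicate at or above 10%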;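 further: 0% = median of on-plate neutral control wells and 100% = ellipticine 6 µM median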
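Assay system: SV40-immortalized XiGFP fibroblast cells, line 68-5-11; buffer or medium: DMEM plus 5-aza-dC sensitizer; compound: one concentration, pinned; timing: compounds 3 days, fix/stain 15 min at room temperature; benchmarks: positive control ellipticine, 6 µM final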
ARNT TACC3 PPI: disruptors of ARNT/TACC3 protein interaction, primary screen, biochemical, AlphaScreen, single concentration; inhibition, % at 9.99 µM; 0.66% of 390,000 active; AlphaScreen His-ARNT PAS-B/GST-TACC3 binding, luminescence; TACC3 fragment carries E629A point mutation;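 active means mean inhibition of replicates at least 50% and at least half of replicates each reaching 50%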;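 further: 0% = complete ARNT plus TACC3 wells and 100% = ARNT alone without TACC3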
HGIII-sPLA2 inh: human group III sPLA2 inhibitors, primary screen, biochemical, QFRET, BODIPY PC-A2 liposome substrate. Group 3 secretory phospholipase A2 (Homo sapiens), Q9NZ20. QFRET BODIPY PC-A2 liposome hydrolysis, fluorescence. inhibition, % at 12.2 µM. 0.56% of 370,000 active;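 active means inhibition above mean plus 3 SD of compounds lying within the high and low control bounds, cut at about 19% in these data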;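 further: 0% = median of test compound wells and 100% = no enzyme DMSO wells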
Target sequence (Q9NZ20 whole entry, looked up): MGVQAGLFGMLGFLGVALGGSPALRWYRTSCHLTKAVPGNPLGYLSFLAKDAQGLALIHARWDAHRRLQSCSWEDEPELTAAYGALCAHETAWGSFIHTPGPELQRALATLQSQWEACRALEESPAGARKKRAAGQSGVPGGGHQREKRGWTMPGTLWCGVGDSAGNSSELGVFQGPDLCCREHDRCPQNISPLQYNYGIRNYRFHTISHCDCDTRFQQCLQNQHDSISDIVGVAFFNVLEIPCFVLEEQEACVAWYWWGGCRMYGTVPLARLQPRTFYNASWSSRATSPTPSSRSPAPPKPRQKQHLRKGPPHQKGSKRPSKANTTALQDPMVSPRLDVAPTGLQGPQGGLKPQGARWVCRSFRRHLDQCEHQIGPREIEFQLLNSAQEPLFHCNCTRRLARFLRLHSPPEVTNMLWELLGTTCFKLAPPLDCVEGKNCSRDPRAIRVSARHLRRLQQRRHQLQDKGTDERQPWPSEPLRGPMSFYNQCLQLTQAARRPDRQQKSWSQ
NSD2 HMT inh: NSD2 histone methyltransferase inhibitors, primary screen, biochemical, AlphaScreen, single concentration, set 2; Histone-lysine N-methyltransferase NSD2 (Homo sapiens), O96028; NSD2 peptide methylation, 120 min; inhibition, % at 12.5 µM; 0.54% of 310,000 active; AID 743445, 2014; in the data active means inhibition above about 50%
SR-BI HDL uptake: inhibitors of SR-BI mediated HDL lipid uptake, primary screen, ldlA[mSR-BI] cells, fluorescence, single point; Scavenger receptor class B member 1 (Mus musculus), Q61009; ldlA[mSR-BI] CHO cells, DiI-HDL uptake fluorescence, 3 h; inhibition, % at 12.5 µM; 0.96% of 320,000 active;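 active means mean replicate inhibition of at least 70% and a set share of replicates each scoring 70 or more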;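 further: 0% = median of neutral control wells and 100% = median of positive control wells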
SR-BI DiI-HDL act: activators of SR-BI mediated DiI-HDL uptake, primary screen, ldlA[mSR-BI] CHO cells, DiI fluorescence; 3 h; 100 = double the neutral-control signal; activation, % at 12.5 µM; 0.096% of 320,000 active;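 active means mean replicate activation of at least 60% and every replicate at or above 60%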;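 further: 0% = median plate neutral-control signal and 100% = twice that signal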
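System: CHO ldlA[mSR-BI] cells / Medium: HEPES-buffered (25 mM, pH 7.4) F12 plus 0.5% BSA / Probe or stimulus: labelled HDL, 10 µg/mL / Doses: single compound concentration, delivered by pin transfer / Schedule: 3 h, 37 °C / Measured by: DiI fluorescence, bottom read / Measure: cell-associated DiI fluorescence as measure of HDL uptake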
The depositor's hits bear a star; · = not tested or not shown. Rows were chosen to be rich in hits. Some 2% of all compounds tested hit in one or more screens of this group.

SMILES	XiGFP reactiv	ARNT TACC3 PPI	HGIII-sPLA2 inh	NSD2 HMT inh	SR-BI HDL uptake	SR-BI DiI-HDL act
CCN(CC)C(=O)CC[C@@H]1CC[C@]2(CCCN(Cc3ccc(Br)cc3)C2)O1	·	·	1	·	·	·
COc1ccc(S(=O)(=O)Nc2ccc3c(c2)C(=O)N([C@@H](C)CO)C[C@@H](C)[C@@H](CN(C)S(=O)(=O)c2ccc(OC)cc2)O3)cc1	0	14	·	·	·	·
O=c1cnnc(N/N=C/c2ccccn2)[nH]1	0	78*	6	30	·	·
CO[C@@H]1CN(C)C(=O)c2ccc(NC(=O)c3ccc(F)cc3)cc2OC[C@H](C)N(C(=O)CN(C)C)C[C@@H]1C	0	·	·	·	·	·
Cc1cc([N+](=O)[O-])ccc1NC(=O)/C=C/c1cccs1	0	-8	-5	1	47	-47
COc1cc(/C=N/NC(=O)c2cnn3c(C)cc(-c4ccccc4)nc23)ccc1O	·	3	0	2	77*	-77
CN1CCN(c2ccc(Cl)cc2NC(=O)c2nn(-c3ccccc3)c(=O)c3ccccc23)CC1	·	·	-2	1	0	0
COc1cccc(/C=N/NC(=O)CNC(=O)c2ccc3c(c2)OCCO3)c1O	0	13	-15	0	-13	13
CCc1c(C)nc2ncnn2c1Nc1ccc(C)c(C)c1	·	0	1	11	4	-4
CCOC(=O)c1c(OCC)[nH]c2c1cc(O)c1ccccc12	·	33*	-1	18	5	-5
CCNC(=O)C[C@@H]1CC[C@@H](NC(=O)C2CC2)[C@@H](CO)O1	0	-18	·	·	·	·
O=C(Cc1ccc(Cl)cc1)N1CCc2ccccc2C1	0	-2	6	-6	-449	449*
Cc1ccc(NC(=O)c2cc3cccc([N+](=O)[O-])c3[nH]2)cc1	0	2	-4	2	79*	-79
Cn1c(SCc2ccccc2[N+](=O)[O-])nnc1-c1cccnc1	0	-4	0	24	-14	14
Cc1onc(-c2ccccc2)c1C(=O)Nc1sc2c(c1C#N)CCC(C)C2 (centres undefined)	·	3	-2	-3	72*	-72
Oc1ccc(/C=N/NC(=S)Nc2cccnc2)c(O)c1	0	65*	-7	-7	0	0
CCOC(=O)C1=C(COC(=O)c2sccc2C)NC(=O)NC1C (centres undefined)	0	-1	9	-5	0	0
COc1ccc(-c2nn(-c3ccccc3)cc2C(=O)NC(=S)NNC(=O)c2ccncc2)cc1	0	46*	14	-21	11	-11
O=C(Nc1cccc(-c2csc(Nc3ccccc3)n2)c1)c1cc([N+](=O)[O-])cc(C(F)(F)F)c1	0	11	-2	·	97*	-97
COC(=O)c1cn(C(=O)/C=C/c2ccc(OC)c(OC)c2)c2ccccc12	0	-1	-1	·	93*	-93
O=C(CCN1CCCCC1)NCC[C@H]1CC[C@H](NC(=O)C2CCC2)[C@@H](CO)O1	0	-5	·	·	·	·
C/C(CC(=O)Nc1ccc(N(C)C)cc1)=N\NC(=O)c1ccccn1	·	52*	4	3	7	-7
O=C(c1cncc(Br)c1)N1CCN(S(=O)(=O)c2ccccc2C(F)(F)F)CC1	0	0	0	0	·	·
Cc1ccc(C)c(C(=O)COC(=O)C(C)N2C(=O)C3C4CCC(C4)C3C2=O)c1 (centres undefined)	0	4	-4	-2	-23	23
COc1ccc(C(=O)Nc2cccc(C(=O)N/N=C/c3ccc(OC)cc3OC)c2)cc1	0	6	-1	0	90*	-89
SMILES	XiGFP reactiv	ARNT TACC3 PPI	HGIII-sPLA2 inh	NSD2 HMT inh	SR-BI HDL uptake	SR-BI DiI-HDL act
COc1ccc(CCNc2cc(C)nc3c(-c4ccccc4OC)cnn23)cc1OC	0	7	-1	-6	91*	-91
Cc1cccc(S(=O)(=O)N2C[C@@H](O)COC[C@@H]3O[C@H](CC(=O)Nc4ccc(-c5ccccc5)cc4)CC[C@H]32)c1	0	3	·	·	·	·
O=C(N[C@@H]1CC[C@@H](CCn2cc(-c3ccccc3)nn2)O[C@H]1CO)c1cnccn1	-1	7	·	·	·	·
O=C(Nc1ccc(Cc2ccc(NC(=O)C3CC3)cc2)cc1)C1CC1	-1	-6	-8	-1	-28	28
O=C(Nc1nnc(-c2ccccc2)o1)C1CCCN1S(=O)(=O)c1cccs1 (centres undefined)	0	45*	14	-2	-36	36
CCOC(=O)C1=c2/c(=C/c3ccncc3)c(N)c(C(=O)OC)n2C(=O)C(c2ccncc2)S1 (centres undefined)	116*	-2	4	·	8	-8
O=C(NCC1CCCCC1)c1ccc2nc([C@@H]3O[C@H](CO)[C@@H](O)[C@H]3O)[nH]c2c1	0	·	1	-1	·	·
Oc1ccc(Br)cc1C=Nc1ccc2c3c(cccc13)CC2	105*	3	-119	-1	5	-5
CCOC(=O)/C(N=Nc1c(C)n(C)n(-c2ccccc2)c1=O)=C(\C)O	0	72*	7	24	8	-8
CNc1sc(C(=O)c2cccs2)c(N)c1-c1nc2ccccc2s1	·	2	11	0	95*	-95
O=C(COC(=O)c1cc(=O)[nH]c2ccccc12)Nc1nc(-c2ccccc2)cs1	0	1	-7	-4	·	·
O=[N+]([O-])c1ccc(NN=Cc2cc(Br)ccc2O)nc1	0	-4	5	4	135*	-135
CN(C)Cc1cc(C(C)(C)C)cc(C(C)(C)C)c1O	0	-10	3	-2	-14	14
CCNC(=S)Nc1cccc([N+](=O)[O-])c1	·	·	·	0	·	·
CNC(=O)c1c(NC(=O)c2ccc(N3C(=O)CCC3=O)cc2)sc2c1CCCC2	0	2	-5	·	87*	-87
O=C1NNC(c2ccccc2)=N/C1=C\c1ccco1	0	8	-1	35	-25	25
